Measurements reported in ChEMBL document CHEMBL4138248, “Discovery of naphtho[1,2-d]oxazole derivatives as potential anti-HCV agents through inducing heme oxygenase-1 expression” (Eur J Med Chem, 2018).

Key:
Hepatitis C virus [1] = experiment: Antiviral activity against HCV infected in human Ava5 cells assessed as inhibition of viral RNA replication at 5 uM after 3 days by RT-qPCR method relative to control; assay type: functional, Hepacivirus hominis; conditions: Ava5, 72 h
Procedure, shortened: (§1)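 Ava5 replicon cells were exposed to 5 or 20 μM for 3 days, starting from 10 mM DMSO stocks diluted in medium. HCV RNA was quantified by RT-qPCR against gapdh and expressed as % inhibition relative to untreated control. Ribavirin was the reference drug. Mean ± SD of three independent experiments.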

[2] = Cytotoxicity against human Ava5 cells assessed as cell viability at 20 uM after 72 hrs by XTT assay relative to control; assay type: cell-based; conditions: read-out: Activity
Procedure, shortened: (§2)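 XTT viability assay run alongside the antiviral assays. Ava5 cells were plated at 5×10^3 per well and exposed to 20 or 200 μM for 72 h at 37 °C in humidified 5% CO₂. Viability is expressed as % of untreated cells.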

[3] = Cytotoxicity against human Ava5 cells assessed as cell viability at 200 uM after 72 hrs by XTT assay relative to control; assay type: cell-based; conditions: read-out: Activity; procedure, shortened: as §2
Hepatitis C virus [4] = experiment: Antiviral activity against HCV infected in human Ava5 cells assessed as inhibition of viral RNA replication at 20 uM after 3 days by RT-qPCR method relative to control; assay type: functional, Hepacivirus hominis; conditions: Ava5, 72 h; procedure, shortened: as §1
Hepatitis C virus [5] = experiment: Antiviral activity against HCV infected in human Huh7 cells assessed as inhibition of viral RNA replication after 3 days by RT-qPCR method; assay type: functional, organism-based, Hepacivirus hominis; conditions: Huh-7, 72 h
[6] = Cytotoxicity against human Ava5 cells assessed as decrease in cell viability after 72 hrs by XTT assay; assay type: cell-based
Procedure, shortened: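 XTT assay on […] Ava5 cells at 5×10^3 per well with serial dilutions for 72 h at 37 °C in 5% CO₂. CC50 is the concentration giving 50% growth inhibition.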

[7] = Selectivity index, ratio of CC50 for human Ava5 cells to IC50 for HCV; assay type: toxicity; conditions: read-out: Ratio CC50/IC50
Procedure, shortened: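 SI = CC50/IC50. CC50 comes from 72 h XTT in […] Ava5 cells. IC50 is the concentration giving 50% inhibition of HCV, measured by RT-qPCR after 3 days in Ava5 cells.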

Hepatitis C virus [8] = experiment: Antiviral activity against HCV infected in human Ava5 cells assessed as inhibition of viral RNA replication after 3 days by RT-qPCR method; assay type: functional, organism-based, Hepacivirus hominis; conditions: Ava5, 72 h
Procedure, shortened: (§3)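 Ava5 cells (Huh-7 hepatoma cells carrying an HCV replicon, grown in DMEM/10% FBS with 1 mg·mL⁻¹ G418) were treated for 3 days with a range of concentrations. HCV RNA was measured by RT-qPCR and normalized to cellular gapdh mRNA. Values are mean ± SD of three independent experiments, each in triplicate.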

Hepatitis C virus [9] = experiment: Antiviral activity against HCV Con1 infected in human Ava5 cells assessed as inhibition of viral RNA replication after 3 days by RT-qPCR method; assay type: functional, organism-based, Hepacivirus hominis; conditions: isolate Con1, Ava5, 72 h; procedure, shortened: as §3

| SMILES | inhibition at 5 µM (Hepatitis C virus [1]) | viability at 72 h, 20 µM [2] | viability at 72 h, 200 µM [3] | inhibition at 20 µM (Hepatitis C virus [4]) | EC50 (Hepatitis C virus [5]) | CC50 at 72 h [6] | selectivity ratio [7] | IC50 (Hepatitis C virus [8]) | EC50 (Hepatitis C virus [9]) |
| --- | --- | --- | --- | --- | --- | --- | --- | --- | --- |
| CN(c1ccc(Cl)cc1)c1cc2oc(-c3ccccc3)nc2c2ccccc12 | 1.2% | 81% | 25.5% | 1.21% |  |  |  |  |  |
| COc1cc(NCc2cc3ccccc3oc2=O)cc(OC)c1OC |  |  |  |  | 12 µM |  |  |  |  |
| COc1ccc(-c2nc3c(cc(N(C)c4ccc(Cl)cc4)c4ccccc43)o2)cc1 | 2.5% | 107% | 93% | 6.5% |  |  |  |  |  |
| Clc1ccc(Nc2cc3oc(-c4ccccc4)nc3c3ccccc23)cc1 | 1.2% | 107% | 93% | 3.53% |  |  |  |  |  |
| CN(c1ccccc1)c1cc2oc(-c3ccc(Cl)cc3)nc2c2ccccc12 | 4.2% | 94.7% | 29.6% | 5.12% |  |  |  |  |  |
| CN(c1ccc(Cl)cc1)c1cc2oc(-c3ccc(Cl)cc3)nc2c2ccccc12 | 1.1% | 86.4% | 30.2% | 2.56% |  |  |  |  |  |
| COc1ccc(N(C)c2cc3oc(-c4ccccc4)nc3c3ccccc23)cc1 | 3.4% | 83.6% | 27.5% | 3.51% |  |  |  |  |  |
| CN(c1ccccc1)c1cc2oc(-c3ccccc3)nc2c2ccccc12 | 1.5% | 82.3% | 25.5% | 2.31% |  |  |  |  |  |
| COc1ccc(N(C)c2cc3oc(-c4ccco4)nc3c3ccccc23)cc1 | 2.5% | 49.5% | 32.3% | 31.5% |  |  |  |  |  |
| NC(=O)c1ncn([C@@H]2O[C@H](CO)[C@@H](O)[C@H]2O)n1 [RIBAVIRIN] | 31.2% | 71.4% | 26.8% | 65.7% |  | 106 µM | 8.08 | 13.2 µM |  |
| Clc1ccc(Nc2cc3oc(-c4ccco4)nc3c3ccccc23)cc1 | 3.2% | 83.5% | 28.9% | 4.51% |  |  |  |  |  |
| Clc1ccc(Nc2cc3oc(-c4ccc(Cl)cc4)nc3c3ccccc23)cc1 | 8.1% | 60.2% | 27.5% | 55.2% |  | 83.7 µM | 4.71 | 17.8 µM |  |
| Cc1ccc2nc(Nc3ccc([N+](=O)[O-])cc3)sc2c1 |  |  |  |  |  |  |  |  | 8 µM |
| COc1ccc(-c2nc3c(cc(N(C)c4ccc(OC)cc4)c4ccccc43)o2)cc1 | 5.6% | 73.6% | 56.3% | 8.5% |  |  |  |  |  |
| CN(c1ccccc1)c1cc2oc(-c3ccco3)nc2c2ccccc12 | 2.9% | 88.8% | 40.6% | 3.54% |  |  |  |  |  |
| COc1ccc(-c2nc3c(cc(N(C)c4ccccc4)c4ccccc43)o2)cc1 | 2.5% | 69.2% | 54% | 3.21% |  |  |  |  |  |
| COc1ccc(-c2nc3c(cc(Nc4ccc(Cl)cc4)c4ccccc43)o2)cc1 | 4.5% | 83.7% | 23.4% | 8.5% |  |  |  |  |  |
| COc1ccc(Nc2cc3oc(-c4ccc(Cl)cc4)nc3c3ccccc23)cc1 | 3.2% | 103% | 98.2% | 35.6% |  |  |  |  |  |
| COc1ccc(Nc2cc3oc(-c4ccc(OC)cc4)nc3c3ccccc23)cc1 | 3.2% | 63.4% | 28.5% | 5.6% |  |  |  |  |  |
| Clc1ccc(-c2nc3c(cc(Nc4ccccc4)c4ccccc43)o2)cc1 | 2.5% | 99.9% | 62.4% | 3.33% |  |  |  |  |  |
| COc1ccc(N(C)c2cc3oc(-c4ccc(Cl)cc4)nc3c3ccccc23)cc1 | 2.4% | 94.7% | 29.6% | 2.65% |  |  |  |  |  |
| COc1ccc(-c2nc3c(cc(Nc4ccccc4)c4ccccc43)o2)cc1 | 3.7% | 86.3% | 68.5% | 5.31% |  |  |  |  |  |
| c1ccc(Nc2cc3oc(-c4ccco4)nc3c3ccccc23)cc1 | 1.8% | 81.2% | 31.5% | 2.53% |  |  |  |  |  |
| c1ccc(Nc2cc3oc(-c4ccccc4)nc3c3ccccc23)cc1 | 3.51% | 87% | 25.5% | 4.28% |  |  |  |  |  |
| COc1ccc(Nc2cc3oc(-c4ccccc4)nc3c3ccccc23)cc1 | 75.5% | 92.7% | 37.1% | 86.7% |  | 158 µM | 48.4 | 3.27 µM |  |
| CN(c1ccc(Cl)cc1)c1cc2oc(-c3ccco3)nc2c2ccccc12 | 2.7% | 73% | 26.5% | 3.12% |  |  |  |  |  |
